From paper PMC5014123 (Nature communications, 2015)
Like-named read-outs stand apart in the source and are kept apart here.

Assays:
MMP-14 = experiment: PrAMA inference of MMP-14 activity in PDAC cell lines; assay type: cell-based, human; conditions: Panc1_A8 cells, 1 µM, 24 hours, relative to vehicle
Summary of the method: (§1)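 Cells were cultured in duplicate for 24 h in serum-free, phenol-red-free DMEM, and medium and sucrose-buffer membrane fractions were collected. […] Activities were inferred from fold-change cleavage rates against purified-enzyme specificity matrices, in three repeats. Panc1_A8 received 1 uM test compound for 24 h versus vehicle; AsPC-1 knockdowns were compared with shCtrl.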

ADAM8 [1] = biological target: T1, ADAM8 (Homo sapiens, UniProt P78325); experiment: PrAMA inference of ADAM8 activity in PDAC cell lines; assay type: cell-based; conditions: Panc1_A8 cells, 1 µM, 24 hours, relative to vehicle
T1 sequence (P78325 17-824): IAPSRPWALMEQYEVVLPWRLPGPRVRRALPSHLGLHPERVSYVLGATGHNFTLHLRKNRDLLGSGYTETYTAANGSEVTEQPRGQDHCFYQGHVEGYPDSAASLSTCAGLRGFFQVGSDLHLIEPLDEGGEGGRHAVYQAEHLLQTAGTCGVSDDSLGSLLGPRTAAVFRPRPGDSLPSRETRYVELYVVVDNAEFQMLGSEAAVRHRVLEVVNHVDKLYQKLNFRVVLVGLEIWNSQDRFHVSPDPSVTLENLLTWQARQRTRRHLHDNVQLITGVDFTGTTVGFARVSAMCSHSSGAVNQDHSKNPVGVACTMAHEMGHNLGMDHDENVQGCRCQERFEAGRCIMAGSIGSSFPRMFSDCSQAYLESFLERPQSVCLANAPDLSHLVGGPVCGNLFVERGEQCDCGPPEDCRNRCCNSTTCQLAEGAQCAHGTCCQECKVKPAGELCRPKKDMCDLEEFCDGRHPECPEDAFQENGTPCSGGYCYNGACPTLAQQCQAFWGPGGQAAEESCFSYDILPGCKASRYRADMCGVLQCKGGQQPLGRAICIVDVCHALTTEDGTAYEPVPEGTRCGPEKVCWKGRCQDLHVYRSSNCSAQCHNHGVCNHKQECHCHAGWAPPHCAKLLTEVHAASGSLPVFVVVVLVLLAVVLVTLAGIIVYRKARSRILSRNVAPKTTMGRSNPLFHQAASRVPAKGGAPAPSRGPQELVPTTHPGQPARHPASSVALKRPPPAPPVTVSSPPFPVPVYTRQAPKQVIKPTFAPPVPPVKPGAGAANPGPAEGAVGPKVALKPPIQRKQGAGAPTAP

MMP-2 = experiment: PrAMA inference of MMP-2 activity in PDAC cell lines; assay type: cell-based, human; conditions: Panc1_A8 cells, 1 µM, 24 hours, relative to vehicle
Summary of the method: as §1

ADAM8 [2] = biological target: T1, ADAM8; assay type: cell-based
ADAM8 [3] = biological target: T2, ADAM8 (Homo sapiens, UniProt P78325); assay type: biochemical
T2 sequence (P78325 17-497): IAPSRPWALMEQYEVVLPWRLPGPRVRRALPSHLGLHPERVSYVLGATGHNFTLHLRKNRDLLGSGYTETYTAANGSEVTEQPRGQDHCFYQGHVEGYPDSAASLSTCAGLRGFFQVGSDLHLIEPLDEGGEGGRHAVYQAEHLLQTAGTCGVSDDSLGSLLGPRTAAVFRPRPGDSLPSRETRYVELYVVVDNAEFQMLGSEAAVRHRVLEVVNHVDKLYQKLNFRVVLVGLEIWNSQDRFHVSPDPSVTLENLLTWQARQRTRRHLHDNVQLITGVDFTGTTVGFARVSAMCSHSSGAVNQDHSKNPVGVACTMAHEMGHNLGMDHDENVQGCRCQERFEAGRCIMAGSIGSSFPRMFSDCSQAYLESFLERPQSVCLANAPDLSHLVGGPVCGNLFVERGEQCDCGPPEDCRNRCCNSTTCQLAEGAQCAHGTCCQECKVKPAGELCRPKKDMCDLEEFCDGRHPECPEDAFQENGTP

Panc1_A8 cells = experiment: Invasion assay of Panc1_A8 cells; assay type: cell-based, human; conditions: matrigel, 10 µM, 18h
Summary of the method: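 Panc1_ctrl and Panc1_A8 cells were run in duplicate with the ERK1/2 inhibitor U0126 (10 uM) for 18 h. Invasiveness is expressed relative to control. Statistics were by ANOVA and Student's t-test.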

ERK1/2 phosphorylation = experiment: Western blot of ERK1/2 phosphorylation in Panc1 cells; assay type: cell-based, human; conditions: Panc1_A8 cells; BK-1361 500 nM; U0126 10 µM
Summary of the method: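 ERK1/2 phosphorylation in Panc1_ctrl and Panc1_A8 cell lysates was detected by western blot with antibodies against the phosphorylated kinase forms, with or without 500 nM test compound.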

Row | SMILES | MMP-14 activity (PrAMA), Panc1_A8 (MMP-14) | ADAM8 activity (PrAMA), Panc1_A8 (ADAM8 [1]) | MMP-2 activity (PrAMA), Panc1_A8 (MMP-2) | IC50 (ADAM8 [2]) [nM] | IC50 (ADAM8 [3]) [nM] | invasion of Panc1_A8 cells (ERK1/2 inhibitor) (Panc1_A8 cells) | ERK1/2 phosphorylation (pERK1/2) (ERK1/2 phosphorylation)
1 | CNC(=O)[C@H](Cc1ccccc1)NC(=O)[C@H](CC(C)C)[C@H](CSc1cccs1)C(=O)NO [BB-94, Batimastat] | reduced | reduced | reduced | 57 ± 6 | – | – | –
2 | CNC(=O)[C@@H](NC(=O)[C@H](CC(C)C)[C@H](O)C(=O)NO)C(C)(C)C [BB-2516, Marimastat] | – | – | – | 1250 ± 103 | 1050 ± 154 | – | –
3 | N#CC(=C(/N)Sc1ccccc1N)/C(C#N)=C(/N)Sc1ccccc1N [U0126] | greater effect | not affected | slight effect | – | – | decreased invasion | blocked ERK1/2 phosphorylation
